Insulin prom act = TRM-6 insulin promoter activation | 0.81% of 130,000 active | TRM-6 cells, insulin promoter eGFP reporter, imaging; plate-scaled: unstimulated 0, stimulated control 100 | activation, % at 2 µM | AID 1296;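 active = activation at 2 µM above a set limit, confirmed on inspection of the cell images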;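 also: share of cells whose green reporter signal exceeds an intensity cutoff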
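System – human fetal islet-derived TRM-6 cells with tamoxifen-inducible insulin promoter–eGFP reporter · Amount – 1,000 cells per well · Schedule – overnight tamoxifen, then two-day compound incubation at 37 °C · Detection – high-content imaging of fixed cells with Hoechst nuclear stain · Read-out – percent cells above green-intensity threshold, converted to percent activation versus plate controls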
Numbers without * were called inactive. This excerpt belongs to a sample that is enriched for hits.

SMILES	Insulin prom act
Cc1ccccc1OCc1n[nH]c(=S)n1Cc1ccccc1	0.0
COCCN(C(=S)Nc1ccc(C(C)C)cc1)C(C)c1cccs1 (centres undefined)	7.1
O=C(NCc1ccco1)C1CCN(S(=O)(=O)Cc2ccccc2)CC1	355.6
CCn1c(COc2ccc(=O)n(-c3ccccc3)n2)nnc1SC	118.2
CCOc1ccccc1CN(Cc1ccco1)S(=O)(=O)c1ccc(-n2cnnn2)c(OC)c1	-8.6
O=C(N=C1SCC(=O)N1c1ccccc1)c1ccco1	7.0
CS(=O)(=O)c1ccc2nc(NC(NC(=O)c3ccco3)(C(F)(F)F)C(F)(F)F)sc2c1	0.0
COc1ccc(C(=O)N2CCCC(CCC(=O)NCc3ccc(F)c(F)c3)C2)o1 (centres undefined)	133.3
CC(=O)c1ccc(NS(=O)(=O)c2ccc(N)cc2)cc1	-5.6
Cn1nnnc1SCC(=O)N1c2ccccc2Sc2ccccc21	-9.1
Nc1c(C(=O)Nc2ccc(S(=O)(=O)N3CCCC3)cc2)sc2nc3cc4c(cc3cc12)CCC4	181.8
Cc1sc2ccccc2[n+]1CCC(C)S(=O)(=O)[O-] (centres undefined)	8.7
CCOC(=O)Cn1c(C)nc2c(C(=O)OCC)sc(C)c2c1=O	76.3*
CC(C)OP(=O)(OC(C)C)C(C)NC(=O)Cc1ccccc1 (centres undefined)	-81.8
O=C(Nc1ccccc1)C(O)C(O)C(=O)Nc1ccccc1 (centres undefined)	-4.8
O=C(Nc1nnc(-c2ccccc2Cl)o1)c1ccc(S(=O)(=O)N2CCCCCC2)cc1	400.0*
CCC(=O)c1ccc(OCC(=O)NCCc2ccccn2)cc1	8.3
O=C(O/N=C/c1cccc([N+](=O)[O-])c1)C1CC1	209.4*
COc1cc([N+](=O)[O-])ccc1NC(=O)CSc1nc2ccccc2n1-c1ccccc1	6.9
COCCNC(=S)NC(=O)c1ccc(C(C)(C)C)cc1	-5.9
Cc1ccccc1OCCCC(=O)Nc1nncs1	9.1
O=C1CC(C(=O)O)S/C(=N\NC(=O)c2ccc(F)cc2)N1 (centres undefined)	0.0
Cc1ccc(Cn2nc(C)c(NC(=O)C3(C)CC3(Br)Br)c2C)cc1 (centres undefined)	0.0
COC(=O)[C@H](C)NC(=O)NC1CCN(Cc2ccccc2)CC1	186.7
COc1ccccc1C(C#N)N1N=C(C)CC1(C)C (centres undefined)	0.0
SMILES	Insulin prom act
CO/N=C(/CS(=O)(=O)c1ccc(C)cc1)c1ccc(OC)cc1	3.2
CC(Oc1ccc(C(=O)NCCc2ccccc2)cc1)C(=O)O (centres undefined)	0.0
Cc1cc(C)n(CC(O)Cn2c3ccccc3c3ccccc32)n1 (centres undefined)	314.3
N#Cc1ccc(CN2CCN(C(=O)c3ccccc3)CC2)c(Cl)c1	0.0
COc1ccc(NC(=S)NNC(=O)c2nnn(-c3ccccc3)c2C)cc1	3.3
CCOC(=O)N1CCN(c2c(NCCN(C)Cc3ccccc3)c(=O)c2=O)CC1	0.0
COc1cc2c(cc1OC)C(C(=O)Nc1ccccc1N1CCN(C)CC1)C1c3ccccc3CCN1C2=O (centres undefined)	355.0*
CCOC(=O)C(Cc1ccc(NC(=O)/C(=C\c2ccccc2)NC(=O)c2ccccc2)cc1)N1C(=O)c2ccccc2C1=O (centres undefined)	6.7
COc1c(S(=O)(=O)N2CCCCC2)ccc2c(S(=O)(=O)N3CCCCC3)cccc12	242.9
CCn1c(CC(=O)Nc2ccc(C)c(Cl)c2)nnc1SCC(=O)Nc1nc(C)cs1	450.0*
Cc1ccc(C(=O)N(c2ccccc2)C2CC(C)N(C(=O)c3ccco3)c3ccccc32)cc1 (centres undefined)	3.2
CC1CCN(CCc2nc3cc(NC(=O)NC4CCCCC4)ccc3n2C)CC1	7.7
COc1cccc(S(=O)(=O)Nc2cccc(C(=O)N3CCOCC3)c2)c1	465.7*
CCC1CCCCN1CCCNC(=O)C1CCN(S(=O)(=O)N2CCCCC2)CC1 (centres undefined)	215.4*
O=C(CSc1nc2ccccc2c(=O)n1Cc1ccc(Cl)cc1)NCc1cccs1	-7.1
CC1(C)CC(=O)c2cnc(NC(=O)CSc3nc4ccccc4o3)nc2C1	523.1*
CC(C)C(NC(=O)c1ccccc1F)C(=O)Nc1nccs1 (centres undefined)	0.0
Cc1ccc(S(=O)(=O)N2CCCCC2C(=O)O)cc1 (centres undefined)	0.0
O=C(C[n+]1cccc(CNC(=O)c2ccc(OC(F)F)cc2)c1)c1ccccc1	341.2*
COC(=O)c1c(NC(=O)CN2CCC3(O)CCCCC3C2c2cc(OC)ccc2OC)sc(C)c1C (centres undefined)	-64.3
CCCCNC(=O)C(C#N)c1nc2ccccc2nc1N1CCN(c2ccccc2F)CC1 (centres undefined)	20.0
Cc1ccnc(NC(=O)C2CCN(S(=O)(=O)c3cccc4nsnc34)CC2)c1	125.0*
CCSc1nnc(NC(=O)c2ccccn2)s1	177.8
CCOC(=O)c1c(Cc2ccccc2)c[nH]c1C	5.9
CC(C)(C)c1csc(NC(=O)Cn2c(=O)oc3ccccc32)n1	429.4*
SMILES	Insulin prom act
COc1ccc(S(=O)(=O)N2CCN(CC(=O)Nc3cccc(F)c3)CC2)cc1	-3.2
Cc1ccc(/C=C2\SC(=S)N(Cc3ccccc3)C2=O)o1	-9.7
COc1ccc(N2CCN(S(=O)(=O)c3ccc(Cl)s3)CC2)cc1	2.4
N#CC1=C(N)C(C#N)(C#N)C(c2ccncc2)C2CN(C(=O)OCc3ccccc3)CC=C12 (centres undefined)	-4.8
COc1ccc(C(=O)NC(CC(=O)O)c2cc([N+](=O)[O-])ccc2Cl)c(SC)c1 (centres undefined)	0.0
O=C(CSc1nncs1)Nc1ccc2c(c1)OCO2	8.3
COC(=O)C1=C(C)N(Cc2ccco2)C(=O)N[C@H]1c1cccc(C(F)(F)F)c1	-4.5
Cc1cc(C)c2nc(Cl)c(CN(Cc3ccco3)C(=O)Nc3ccccc3C)cc2c1	0.0

High-throughput results (PubChem)
